Data published in PMC3129977 (ACS chemical neuroscience, 2011).

Tests used:
aggregated Aβ42 peptides [1] = molecular target: T1, aggregated Aβ42 peptides (Homo sapiens, UniProt P05067); assay: Fluorescence studies with aggregated Aβ peptides; format: binding
[2] = molecular target: Aβ plaques in brain sections from an AD patient (Homo sapiens, UniProt P05067); assay: Staining of frozen human brain tissue sections; settings: 60 μM probe in PBS, 30 min
Outline: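 Frozen AD brain sections were dried for 1 h, passed through 100%, 95% and 70% ethanol (5 min each), rinsed in water, and equilibrated 15 min in PBS. Probe was diluted 1:50 from 3 mM PBS stock to 60 μM final and applied for 30 min at room temperature. Sections were PBS-washed, coverslipped and imaged by epifluorescence. Plaque/background intensity was normalized to a reference probe, as mean ± SD, n = 10 measurements per probe.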

aggregated Aβ42 peptides [3] = molecular target: T1, aggregated Aβ42 peptides; settings: earlier report; cited from earlier work
[4] = free probe 4 μM, 5% DMSO in nanopure water, before mixing with aggregated Aβ42
[5] = probe 4 μM after mixing with aggregated Aβ42 (5 μM)

T1 sequence (P05067 672-713 limits assumed): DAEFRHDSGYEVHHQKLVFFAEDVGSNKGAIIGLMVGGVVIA
Chain of Aβ plaques in brain sections from an AD patient (P05067 672-711 limits assumed): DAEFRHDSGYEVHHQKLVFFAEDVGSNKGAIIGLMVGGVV

Compound: COCCOCCOCCOC(=O)/C(C#N)=C/c1ccc2cc(N3CCCCC3)ccc2c1 [Compound 6]
- Em. max before (aggregated Aβ42 peptides [1]; [4]): 590 nm
- Exc. max before (aggregated Aβ42 peptides [1]; [4]): 415 nm
- Em. max after (aggregated Aβ42 peptides [1]; [5]): 545 nm
- Exc. max after (aggregated Aβ42 peptides [1]; [5]): 410 nm
- Fold increase in emission intensity upon association with aggregated Aβ42 (aggregated Aβ42 peptides [1]; probe 4 μM, aggregated Aβ42 5 μM): 7.7 fold
- Fluorescence contrast between plaques and surrounding tissue [2]: weaker observed contrast
- Staining of Aβ plaques [2]: stained
- Fluorescence change upon binding to Aβ fibrils (aggregated Aβ42 peptides [3]): large increase in fluorescence intensity
